The source of these data is ChEMBL document CHEMBL4011628, “Pharmacophore Identification and Scaffold Exploration to Discover Novel, Potent, and Chemically Stable Inhibitors of Acid Ceramidase in Melanoma Cells” (J Med Chem, 2017).

pIC50: −log10 of the molar value. Active and inactive are the calls of the source. The calls are words filed in the database; no cut-off is given here.

Data set [1] can be described thus: Half life in mouse plasma at 2 uM up to 120 mins by UPLC/MS analysis. In kind it is ADME, cell-free. A digest of the protocol: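 Mouse plasma with 5% DMSO, prewarmed 15 min at 37 °C; compound final 2.0 μM. Aliquots at 0, 5, 15, 30, 60 and 120 min quenched in cold ACN containing 200 nM warfarin internal standard. Spun 3500g, 15 min, 4 °C; supernatant run on UPLC/MS TQD. Half-life from one-phase decay fit of peak area versus time.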

Data set [2] addresses Acid ceramidase (Homo sapiens, UniProt Q13510). Put plainly: Inhibition of human C-terminal His-tagged acid ceramidase variant 1 expressed in HEK293 cells using fluorogenic substrate Rbm-14-12 preincubated for 30 mins followed by substrate addition measured after 1 hr by fluorogenic assay. Type of data set: cell-based.
Data set [3] in a line: Half life in PBS buffer at pH 7.4 at 10 uM by UPLC/MS analysis. In kind it is physicochemical. A digest of the protocol: (§1)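 Compound taken from 10 mM DMSO stock to 10 μM in PBS pH 7.4 (prewarmed) or acetate pH 4.5, held at 37 °C with shaking. Samples taken over time and diluted in ACN. Analysed by UPLC BEH C18 (30–100% ACN over 4 min) with qTOF HRMS in positive ion mode. Half-life from one-phase decay fit of peak area versus time.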

A short description of data set [4]: Half life in acetate buffer at pH 4.5 at 10 uM by UPLC/MS analysis. Type of data set: physicochemical. Summed up: as §1
Data set [5] concerns the target T1, Acid ceramidase (Homo sapiens, UniProt Q13510).
T1 sequence (Q13510 whole entry): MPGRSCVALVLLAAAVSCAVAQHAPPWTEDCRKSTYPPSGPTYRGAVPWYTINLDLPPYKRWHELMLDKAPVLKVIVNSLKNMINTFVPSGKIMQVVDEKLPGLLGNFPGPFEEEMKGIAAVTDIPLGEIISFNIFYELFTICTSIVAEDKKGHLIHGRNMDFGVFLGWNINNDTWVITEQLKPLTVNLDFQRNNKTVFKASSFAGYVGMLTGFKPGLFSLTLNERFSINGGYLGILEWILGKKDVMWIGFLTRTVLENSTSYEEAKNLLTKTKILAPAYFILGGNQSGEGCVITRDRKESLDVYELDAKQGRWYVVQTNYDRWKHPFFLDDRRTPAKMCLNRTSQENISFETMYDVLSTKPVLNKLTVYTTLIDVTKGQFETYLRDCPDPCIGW
Put plainly: Inhibition of acid ceramidase in human G361 cells using fluorogenic substrate Rbm-14-12 preincubated for 2 hrs followed by substrate addition measured after 3 hrs by fluorogenic assay. Type of data set: cell-based. Summed up: (§2)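 A375 (5 × 10^4) or G-361 (2.5 × 10^4) cells grown in DMEM with 10% FBS and 2 mM glutamine. Compounds or DMSO added 24 h after seeding, 2 h at 37 °C. Rbm-14-12 then added to 20 μM final for 3 h. Stopped with methanol/NaIO4; fluorescence read at ex 355/em 460. Run in triplicate; IC50 from four-parameter fit, mean ± SD of two independent experiments.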

Another data set deals with A-375. Description: Cytotoxicity against human A375 cells assessed as […] in cell viability after 72 hrs by MTT assay. In kind it is cell-based. Conditions: a-375, 72 h.
In data set [6] the target is T1, Acid ceramidase. Description: Inhibition of acid ceramidase in human A375 cells using fluorogenic substrate Rbm-14-12 preincubated for 2 hrs followed by substrate addition measured after 3 hrs by fluorogenic assay. In kind it is cell-based. Summed up: as §2
In the next data set the test system is G-361. Put plainly: Cytotoxicity against human G361 cells assessed as […] in cell viability after 72 hrs by MTT assay. In kind it is cell-based. The following applies: g-361, 72 h. Background: Tetrazolium assays rely on reduction of a dye to a coloured formazan, in cell work by metabolically active cells.
In data set [7] the target is T2, Acid ceramidase (Homo sapiens) (UniProt Q13510).
T2 sequence (whole entry): T1 sequence (Q13510 whole entry)
Description: Covalent binding affinity to recombinant human acid ceramidase assessed as N-terminal CTSIVAEDK peptide adduct formation at 10:1 molar ratio of compound to protein after 1 hr by trypsin digestion-based UPLC-MS analysis. Summed up: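 Purified recombinant human AC (10 μg) preincubated 1 h at 37 °C in 20 mM acetate pH 4.5 with 3 mM DTT. Compound then added at 10:1 molar ratio to protein, 1 h at 37 °C; DMSO control. Stopped with cold acetone, pellet dried, redissolved in 50 mM (NH4)2CO3 pH 8. Trypsin 1:50 w/w overnight at 37 °C; peptides read by LC-MS.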

Take `CCCCCCNC(=O)n1nnc2ncccc21`: in [1], the half-life (usually how long it takes for the measured level to halve) at 2 µM is below 5 min. Also, at Acid ceramidase [2], the pIC50 (usually the IC50 on a negative log10 scale, so that one unit is a factor of ten) is 8.66. In addition, the half-life at 10 µM in [3] was 2 min; in data set [4], above 120 min.
In turn, `Cc1ccccc1CNC(=O)n1cnc2ccccc21` had a half-life at 2 µM in [1] of 44 min. The same molecule showed a pIC50 against Acid ceramidase [2] of 7.25. The half-life at 10 µM in data set [3] turned out to be 58 min; in data set [4] it was 82 min.
Consider `Cc1ccc(CNC(=O)n2c(N)nc3ccccc32)cc1`, for which, in data set [1], the half-life at 2 µM was below 5 min. For the same molecule, the pIC50 at Acid ceramidase [2] is 8.15. Also, the half-life at 10 µM in data set [3] was determined as 23 min; in data set [4], 34 min.
The matching figures for `O=C(NCCCCc1ccccc1)n1c(=O)[nH]c2ccccc21`: above 120 min, below 5.00, above 120 min and above 120 min.
Molecule `O=C(NCc1ccccc1)n1cnc2ccccc21` had a half-life at 2 µM in [1] of 108 min. Moreover, the pIC50 against Acid ceramidase [2] was 7.65; at Acid ceramidase [5] it was 5.55; on Acid ceramidase [6] it was 5.97. Moreover, the results for the half-life at 10 µM in data set [3] and in data set [4] were above 120 min and 94 min, respectively. The Activity result in the data set with A-375 and in the data set with G-361 was “Non-Toxic” each time.
As for `O=C(NCCCCc1ccccc1)n1cnc2ccccc21`, in [7], the result was Active. The molecule also had a half-life at 2 µM in [1] above 120 min. The pIC50 on Acid ceramidase [2] is 8.60; against Acid ceramidase [5], 6.64; at Acid ceramidase [6], 7.12. The half-life at 10 µM in data set [3] was 50 min; in data set [4], above 120 min. The Activity result in the data set with A-375 and in the data set with G-361 was “Non-Toxic” each time.
In data set [1], `Cc1nc2ccccc2n1C(=O)NCCCCc1ccccc1` had a half-life at 2 µM of 11 min. For the same molecule, on Acid ceramidase [2], the pIC50 is 9.00. The half-life at 10 µM in data set [3] was 7 min; in data set [4], 8 min.
Molecule `Nc1nc2ccccc2n1C(=O)NCc1ccccc1` had a half-life at 2 µM in data set [1] of 13 min. At Acid ceramidase [2], this molecule gave a pIC50 of 7.53. Besides, the half-life at 10 µM worked out at 13 min in [3] and 42 min in data set [4].
Regarding `Cc1ccc(CNC(=O)n2cnc3ccccc32)cc1`, the half-life at 2 µM in [1] was determined as 94 min. Besides, the pIC50 at Acid ceramidase [2] is 7.83; against Acid ceramidase [5], 6.03; on Acid ceramidase [6], 6.30. The half-life at 10 µM in data set [3] and in data set [4] was above 120 min throughout. Moreover, the Activity entry in the data set on A-375 and in the data set on G-361 was “Non-Toxic” in each case.
Consider `O=C(NCCCCc1ccccc1)n1nnc2ccccc21`, for which, on Acid ceramidase [2], the negative-log IC50 (pIC50) was 8.68. The molecule further registered a half-life at 10 µM in data set [4] above 120 min.
Regarding `CCCCCCNC(=O)Nc1nc2ccccc2o1`, at Acid ceramidase [2], the pIC50 is below 5.00.
Regarding `CCCCCCNC(=O)Nc1nc2ccccc2[nH]1`, the pIC50 at Acid ceramidase [2] is below 5.00.
In the case of `Nc1nc2ccccc2n1C(=O)NCCCCc1ccccc1`, the half-life at 2 µM in data set [1] was determined as 9 min. Also, the pIC50 at Acid ceramidase [2] is 9.05. In addition, the half-life at 10 µM in data set [3] stood at 14 min; in data set [4] it was 43 min.
Turning to `O=C(NCCCCc1ccccc1)N1C(=O)c2ccccc2C1=O`, in [1], the half-life at 2 µM came out at 23 min. The pIC50 against Acid ceramidase [2] was 8.62. The figures for the half-life at 10 µM in [3] and in data set [4] were 6 min and above 120 min, respectively.
As for `CCCCCCNC(=O)n1cnc2ccccc21`, in [1], the half-life at 2 µM is above 120 min. In addition, at Acid ceramidase [2], the pIC50 is 8.18. Further, the half-life at 10 µM in data set [3] was 59 min; in data set [4] it was above 120 min.
For `CCCCCCNC(=O)n1c(N)nc2ccccc21`, the pIC50 at Acid ceramidase [2] was 8.62.
As for `O=C(NCCCCc1ccccc1)n1c(=O)n(C(=O)NCCCCc2ccccc2)c2ccccc21`, in data set [1], the half-life at 2 µM was above 120 min. Further, at Acid ceramidase [2], the pIC50 is 7.68. The half-life at 10 µM in data set [3] and in data set [4] was above 120 min in each case.
`O=C(NCCCCc1ccccc1)n1nnc2ncccc21` showed a half-life at 2 µM in data set [1] below 5 min. This molecule also gave a pIC50 on Acid ceramidase [2] of 8.89. In addition, the half-life at 10 µM in data set [3] is 2 min; in data set [4], above 120 min.
In the same order, the values of `CCCCCCNC(=O)N1C(=O)c2ccccc2C1=O` are 29 min, 8.15, 9 min and above 120 min.
`O=C(NCCCCc1ccccc1)n1ncc2ccccc21` came in with a half-life at 2 µM in data set [1] above 120 min. Moreover, the pIC50 at Acid ceramidase [2] is 8.33. The half-life at 10 µM in [3] is 134 min; in data set [4] it was above 120 min.
For `CCCCCCNC(=O)n1cc(F)c(=O)[nH]c1=O` [CARMOFUR], the pIC50 is 7.68 on Acid ceramidase [2], 6.12 on Acid ceramidase [5] and 6.72 at Acid ceramidase [6].
As for `O=C(NCCCCc1ccccc1)Nc1nc2ccccc2[nH]1`, the pIC50 at Acid ceramidase [2] was below 5.00.
Take `O=C(NCCCCc1ccccc1)Nc1nc2ccccc2s1`: the pIC50 at Acid ceramidase [2] is below 5.00.
Consider `CCCCCCNC(=O)n1ncc2ccccc21`, for which the half-life at 2 µM in data set [1] is above 120 min. On Acid ceramidase [2], this molecule gave a pIC50 of 8.00. Moreover, the half-life at 10 µM in data set [3] is 81 min; in [4] it was above 120 min.
With `Cc1cccc(CNC(=O)n2c(N)nc3ccccc32)c1`, the half-life at 2 µM in [1] was below 5 min. The pIC50 at Acid ceramidase [2] is 8.07. The results for the half-life at 10 µM in [3] and in data set [4] were 11 min and 27 min, respectively.
In [1], `Cc1cccc(CNC(=O)n2cnc3ccccc32)c1` yielded a half-life at 2 µM of 71 min. Also, the pIC50 at Acid ceramidase [2] is 8.08. Further, the half-life at 10 µM is 56 min in data set [3] and above 120 min in data set [4].
`O=C(NCCCCc1ccccc1)Nc1nc2ccccc2o1` showed a pIC50 on Acid ceramidase [2] below 5.00.
Take `CCCCCCNC(=O)n1nnc2ccccc21`: the half-life at 2 µM in data set [1] amounted to 13 min. The molecule also showed a pIC50 against Acid ceramidase [2] of 8.39. Also, the half-life at 10 µM is 17 min in data set [3] and above 120 min in data set [4].
On Acid ceramidase [2], `CCCCCCNC(=O)Nc1nc2ccccc2s1` showed a pIC50 below 5.00.
Consider `Cc1ccccc1CNC(=O)n1c(N)nc2ccccc21`, for which, in [1], the half-life at 2 µM is below 5 min. Also, the pIC50 against Acid ceramidase [2] is 7.16. Moreover, the half-life at 10 µM is 10 min in data set [3] and 27 min in data set [4].
Regarding `COc1nc2ccccc2n1C(=O)NCCCCc1ccccc1`, in [7], the result was Active. In addition, the half-life at 2 µM in [1] was above 120 min. Further, the pIC50 was 7.86 at Acid ceramidase [2], 5.56 on Acid ceramidase [5] and 6.01 on Acid ceramidase [6]. The half-life at 10 µM in data set [3] and in data set [4] was above 120 min each time. The Activity entry with A-375 and with G-361 was “Non-Toxic” each time.
